Source: PubChem BioAssay (several laboratories)
EBI2 block – blocks human EBI2 receptor beta-arrestin signaling | P32249 | hit rate 0.81% among 360,000 | inhibition, % at 5 µM | EBI2 beta-arrestin recruitment, luminescence, 7a,25-OHC stimulated; in the data active means inhibition above about 38%;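 further: enzyme fragment complementation signal reports receptor beta-arrestin coupling in cells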
Target sequence (P32249 whole entry, looked up, the tested form may be a part): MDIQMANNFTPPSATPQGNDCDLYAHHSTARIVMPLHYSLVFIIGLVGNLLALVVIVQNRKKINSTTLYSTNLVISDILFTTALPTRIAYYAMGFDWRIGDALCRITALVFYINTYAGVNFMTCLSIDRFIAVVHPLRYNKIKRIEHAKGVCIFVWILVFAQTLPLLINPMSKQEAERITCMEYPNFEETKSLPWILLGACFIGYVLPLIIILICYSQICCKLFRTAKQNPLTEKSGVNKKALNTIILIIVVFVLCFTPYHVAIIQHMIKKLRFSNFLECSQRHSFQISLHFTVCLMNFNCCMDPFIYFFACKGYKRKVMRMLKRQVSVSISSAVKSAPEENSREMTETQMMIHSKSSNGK
CCR6 antagonist – CCR6 (human) receptor antagonism. AID 493098. inhibition, % at 20 µM. CHO-K1 CCR6 PathHunter beta-arrestin, luminescence, CCL20-stimulated. hit rate 0.49% among 340,000;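 active means compounds whose inhibition of the agonist-driven luminescence signal at 20 µM reaches about 50%, limit read from the data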;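 further: cells stimulated with CCL20 at 14 nM final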
APJ agonist – agonists of human APJ apelin receptor. CHO-K1 APJ PathHunter beta-arrestin, luminescence; 0% DMSO wells, 100% apelin. activation, % at 20 µM. hit rate 0.11% among 330,000;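 active means activation more than six SD over the plate average, tested at 20 µM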
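system = engineered CHO-K1 APJ arrestin reporter cells | input = 1000 cells per well | timing = overnight seeding, 90 min compound at 25 °C, 1 h detection | measured by = enzyme-fragment complementation luminescence | read-out = beta-arrestin recruitment to APJ as agonist activity, luminescent signal | control set = negative DMSO alone, positive Apelin-13 at 10 nM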
m5-HT2A agonist – activates the mouse 5-HT2A serotonin receptor | CHO-K1 mHTR2A beta-arrestin complementation, luminescence; percent of 30 µM serotonin response | activation, % at 7.6 µM | hit rate 0.66% among 360,000 | AID 624169;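 active means activation above a run cutoff, the mean activation of all tested compounds plus 3 SD, cut at about 14% in these data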
APJ antagonist – blocks the human apelin receptor APJ. CHO-K1 APJ beta-arrestin complementation, luminescence. inhibition, % at 20 µM. hit rate 0.32% among 330,000. AID 2521;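 active means inhibition above about 40% at 20 µM, limit read from the data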;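 further: cells challenged with 10 nM apelin-13 agonist together with compound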
CXCR6 block – blocks human CXCR6 beta-arrestin recruitment; O00574; CHO-K1 PathHunter CXCR6 beta-arrestin, luminescence; inhibition, % at 20 µM; hit rate 0.36% among 360,000; in the data active means inhibition above about 34%, passing the limit was not always enough;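 further: antagonist mode with CXCL16 agonist at 10 nM final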
MOR ag counter – activates human mu opioid receptor in HTR2A counterscreen. shares compounds with m5-HT2A agonist. U2OS OPRM1 beta-arrestin PathHunter, luminescence; DMSO 0%, DAMGO 9.3 µM 100%. activation, % at 9.3 µM. hit rate 5.3% among 2,300. AID 624380;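 active means mean activation above the mean of DMSO-only wells plus 3 SD, cut at about 0.5% in these data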
HTR2A ag conf – mouse HTR2A agonism confirmed; CHO-K1 PathHunter beta-arrestin recruitment, luminescence; DMSO 0%, 30 µM serotonin 100%; activation, % at 7.6 µM; hit rate 19% among 2,300; shares compounds with m5-HT2A agonist; AID 624381;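 active means mean activation across triplicates above the hit threshold derived in the original primary screen, cut at about 15% in these data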
Each line names hits and unclear results; the compound was inactive in the other large screens (follow-up assays come after a bar, where shown). This is a sample that favours compounds with a hit; in the whole collection about 2.1% have one here.

Brc1cccc(CN2CCN(c3ncccn3)CC2)c1	m5-HT2A agonist 33.5 | MOR ag counter inactive | HTR2A ag conf 83.7
O=C(O)/C=C/C(=O)N1CCN(c2cccc(Cl)c2)CC1	m5-HT2A agonist 30.7 | MOR ag counter inactive | HTR2A ag conf inactive
O=C(Nc1ccc(S(=O)(=O)N2CCOCC2)cc1)C1CCN(S(=O)(=O)c2ccc(F)cc2)CC1	none
Oc1ccc(C2CNCc3sccc32)cc1O (configuration not stated)	m5-HT2A agonist 48 | MOR ag counter inactive | HTR2A ag conf 151
COCC(=O)Nc1c(C(=O)Nc2ccccc2OC)oc2ccccc12	m5-HT2A agonist 15 | MOR ag counter inactive | HTR2A ag conf inactive
CSc1ccc(CCNC(=O)CCc2nnc3ccc(N4CCCCC4)nn23)cc1	m5-HT2A agonist 20 | MOR ag counter 0.7 | HTR2A ag conf inactive
CC(C)(C)C(=O)n1nc(-c2ccccc2)oc1=O	m5-HT2A agonist 15.9 | MOR ag counter inactive | HTR2A ag conf inactive
Cc1cc(C)cc(N2C(=O)c3nccnc3C2=O)c1	none
Cc1ccc(CN2CCN(C(=O)c3ccco3)CC2)cc1	m5-HT2A agonist 43 | MOR ag counter inactive | HTR2A ag conf 121
CN1CCN(c2ccc([N+](=O)[O-])cc2C(=O)c2ccc(Br)cc2)CC1	none
COc1ccccc1CNC(=O)C(=O)NCC1OCCN1S(=O)(=O)c1cccs1 (configuration not stated)	none
O=C(O)C1CC=CCC1C(=O)Nc1cccc([N+](=O)[O-])c1 (configuration not stated)	none
COc1cc(C)nc(Oc2ccc(=O)n(C)n2)n1	m5-HT2A agonist 15 (no result: APJ agonist, APJ antagonist) | MOR ag counter inactive | HTR2A ag conf inactive
COc1cccc(C(=O)C2CCCN(Cc3cccc(OCCO)c3)C2)c1 (configuration not stated)	none
COc1cc2cc(C(C)(C)O)oc(=O)c2cc1OC	none
COc1ccccc1NC(=O)COC(=O)c1ccc2c(=O)n3c(nc2c1)CCC3	none (no result: CCR6 antagonist, APJ agonist, APJ antagonist)
COc1cccc(-c2cc(N3CCN(C(=O)c4ccoc4)CC3)n3nc(-c4cccc(Cl)c4)cc3n2)c1	m5-HT2A agonist 16 (no result: CCR6 antagonist, APJ agonist, APJ antagonist) | MOR ag counter inactive | HTR2A ag conf inactive
CN(C)C(=O)CCc1ccc2c3c([nH]c2c1)[C@]1(C)[C@@H](C(=O)N2CCOCC2)C[C@H](CC(=O)NCc2cccc(C(F)(F)F)c2)C(=O)N1CC3	m5-HT2A agonist 15 (no result: APJ agonist, APJ antagonist) | MOR ag counter inactive | HTR2A ag conf inactive
c1ccc(-c2nnnc3ccccc23)cc1	none
CCOC(=O)c1c(C)n(-c2ccc(C)cc2)c2ccc(OCC(O)CNCCCO)cc12 (configuration not stated)	none
COc1ccc(OCCNc2cc(N3CCOCC3)ccc2[N+](=O)[O-])cc1	none
COc1cccc(-c2nc(NCC3CCCO3)c3ccccc3n2)c1O (configuration not stated)	m5-HT2A agonist 32 | MOR ag counter inactive | HTR2A ag conf 15
CC(=O)c1ccc(Oc2cnccn2)cc1	m5-HT2A agonist 16.1 | MOR ag counter inactive | HTR2A ag conf inactive
O=C1N/C(=N/O)S/C1=C\c1ccccc1-n1cccn1	m5-HT2A agonist 16 | MOR ag counter inactive | HTR2A ag conf inactive
CCc1nc2ccc(C(=O)N3CCN(S(=O)(=O)CC)CC3)cn2c1N(C)Cc1cccs1	m5-HT2A agonist 17.5 (no result: CCR6 antagonist, APJ agonist, APJ antagonist) | MOR ag counter inactive | HTR2A ag conf inactive
O=C(CC1C(=O)NCCN1Cc1ccc(F)cc1Cl)NC1CCCCCCC1 (configuration not stated)	none
CCOc1ccc(NC(=O)N2CCN(c3nc4ccccc4s3)CC2)cc1	m5-HT2A agonist 29.9 | MOR ag counter inactive | HTR2A ag conf inactive
C/C(=N\NC(=O)c1ccc(Cn2cc([N+](=O)[O-])cn2)o1)c1cccc(NC(=O)c2cccnc2)c1	none
